Data on seven compounds can be found in ChEMBL document CHEMBL1137668, “Activities of several classes of acyclic nucleoside phosphonates against camelpox virus replication in different cell culture models” (Antimicrob Agents Chemother, 2007).

A short description of series [1]: Selectivity index, ratio of CC50 for HEL299 cells to EC50 for Camelpox virus CML14 infected in HEL299 cells. It is filed as toxicity, cell-based, HEL 299. The note with it: human, HEL299 cells; read-out: Ratio CC50/IC50.
Series [2] in a line: Cytotoxicity against human PHK after 4 days by Z1 Coulter counting analysis. The conditions noted are these: PHK cells. In outline:
(§1)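 Cell growth inhibition: HEL cells were seeded at 3.5 × 10³ per well and PHKs at 5 × 10³ per well. Serial dilutions were added in duplicate after 1 day (HEL) or 3 days (PHK). After 4 days with compound, cells were trypsinized and counted with a Coulter counter (8 μm lower limit). CC50 is the concentration reducing growth by 50%, mean ± SD of at least two experiments.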

In series [3] the test system is Camelpox virus. As to the kind of experiment: Antiviral activity against Camelpox virus CML14 infected in human PHK assessed as inhibition of virus-induced cytopathic effect after 6 days by Giemsa staining. Type of series: functional, organism-based. The note with it: CML14, 144 h.
A short description of series [4]: Selectivity index, ratio of CC50 for HEL299 cells to EC50 for Camelpox virus CML1 infected in HEL299 cells. The conditions noted are these: human, HEL299 cells; read-out: Ratio CC50/IC50. Type of series: toxicity, cell-based, HEL 299.
In series [5] the test system is Camelpox virus. As to the kind of experiment: Antiviral activity against Camelpox virus CML14 infected in human PHK assessed as reduction in viral titer after 6 days postinfection by virus yield reduction assay. The note with it: for EC99: CML14, 144 h. Type of series: functional.
The subject of series [6] is Camelpox virus. As to the kind of experiment: Antiviral activity against Camelpox virus CML14 infected in HEL299 cells assessed as reduction in viral titer after 6 days postinfection by virus yield reduction assay. Type of series: functional. The note with it: for EC99: CML14, HEL 299, 144 h; for Activity: HEL 299.
The subject of series [7] is Camelpox virus. As to the kind of experiment: Antiviral activity against Camelpox virus CML14 infected in HEL299 cells assessed as inhibition of virus-induced cytopathic effect after 6 days by Giemsa staining. It is filed as functional, organism-based. The conditions noted are these: CML14, HEL 299, 144 h.
Series [8] can be described thus: Selectivity index, ratio of CC50 for human PHK to EC50 for Camelpox virus CML14 infected in human PHK.
The subject of series [9] is Camelpox virus. As to the kind of experiment: Antiviral activity against Camelpox virus CML1 infected in HEL299 cells assessed as inhibition of virus-induced cytopathic effect after 6 days by Giemsa staining. It is filed as functional, organism-based. The note with it: CML1, HEL 299, 144 h.
Series [10] is described as follows: Selectivity index, ratio of CC50 for human PHK to EC50 for Camelpox virus CML1 infected in human PHK.
Series [11] deals with Camelpox virus. The series is described as follows: Antiviral activity against Camelpox virus CML1 infected in human PHK assessed as inhibition of virus-induced cytopathic effect after 6 days by Giemsa staining. Type of series: functional, organism-based. The conditions noted are these: CML1, 144 h. A general note: Cytopathic effects are the visible damage that an infection or toxin causes in cultured cells.

Series [12] relates to Camelpox virus. As to the kind of experiment: Antiviral activity against Camelpox virus CML1 infected in human PHK assessed as reduction in viral titer after 6 days postinfection by virus yield reduction assay. It is filed as functional.
A short description of series [13]: Cytotoxicity against HEL299 cells after 4 days by Z1 Coulter counting analysis. It is filed as cell-based, HEL 299. The conditions noted are these: human, HEL299 cells. In outline:
as §1

For series [14], the system named is Camelpox virus. As to the kind of experiment: Antiviral activity against Camelpox virus CML1 infected in HEL299 cells assessed as reduction in viral titer after 6 days postinfection by virus yield reduction assay. Type of series: functional. The note with it: for Activity: HEL 299.

A word on the CC50: it is the concentration at which the toxic effect on the cells reaches its halfway point. Low readings indicate greater toxicity to the cells, high ones lower toxicity to the cells. As usually defined, the EC50 is the midpoint of the concentration-response curve. Broadly, the EC99 is the point of the concentration-response curve where the effect stands at 99%. With `Nc1ncnc2c1ncn2C[C@@H](CO)OCP(=O)(O)O`, the selectivity ratio in [1] was 60; in series [4] it was 66. In addition, the CC50 at 96 h turned out to be 1000 nM in series [2] and 32 µM in series [13]. Besides, the EC50 is 1.4 µM in the series with Camelpox virus [3], 500 nM in the series on Camelpox virus [7], 500 nM in the series with Camelpox virus [9] and 1 µM in the series with Camelpox virus [11]. The Activity result with Camelpox virus [5], in the series on Camelpox virus [6], with Camelpox virus [12] and in the series with Camelpox virus [14] was “Dose-dependent effect” in each case. For the same compound, the concentration for an effect of 99% (EC99) worked out at 2 µM in the series with Camelpox virus [5] and 1 µM in the series on Camelpox virus [6]. The “Ratio CC50/IC50” value in [8] and in series [10] was 1 in each case.
As for `Nc1ncnc2c1ncn2C[C@H]1COP(=O)(O)CO1`, the selectivity ratio in series [1] was determined as 441; in series [4] it was 393. Moreover, the CC50 at 96 h in series [2] was determined as 3000 nM; in series [13], 63 µM. In addition, the EC50 in the series on Camelpox virus [3] is 3.1 µM; in the series with Camelpox virus [7], 100 nM; with Camelpox virus [9] it was 200 nM; in the series on Camelpox virus [11] it was 1.6 µM. The Activity result in the series on Camelpox virus [5], in the series on Camelpox virus [6], in the series on Camelpox virus [12] and in the series with Camelpox virus [14] was “Dose-dependent effect” in each case. Further, the EC99 with Camelpox virus [5] was 6 µM; in the series with Camelpox virus [6], 2 µM; in the series on Camelpox virus [14] (CML1, HEL 299, 144 h) it was 3 µM. In addition, the figures for the “Ratio CC50/IC50” value in series [8] and in series [10] were 1 and 2, respectively.
With `CC(C)(C)C(=O)OCOP(=O)(COC(CO)Cn1cnc(N)nc1=O)OCOC(=O)C(C)(C)C` (centres undefined), the selectivity ratio in series [1] and in series [4] was 250 throughout. Besides, the values for the CC50 at 96 h in series [2] and in [13] were 1000 nM and 5 µM, respectively. The half-maximal effective concentration (EC50) with Camelpox virus [3] worked out at 0.3 µM; in the series on Camelpox virus [7] it was 20 nM; in the series on Camelpox virus [9], 20 nM; in the series on Camelpox virus [11] it was 0.6 µM. Also, the “Ratio CC50/IC50” value is 4 in series [8] and 2 in [10]. Also, in the series on Camelpox virus [14], the Activity entry was “Dose-dependent effect”.
On to `Nc1nc(NCS(=O)(=O)O)c2ncn(CCOCP(=O)(O)O)c2n1`, for which the selectivity ratio in [1] and in [4] was 1 in each case. Further, the CC50 at 96 h in series [2] stood at 100 nM; in [13], 2 µM. Moreover, the EC50 in the series with Camelpox virus [3] came to 4.9 µM; in the series with Camelpox virus [7], 1900 nM; with Camelpox virus [9] it was 1900 nM; in the series with Camelpox virus [11] it was 3.7 µM. The “Ratio CC50/IC50” value in series [8] and in [10] was 0.03 each time.
On to `CN(C)c1ncnc2c1ncn2CCOCP(=O)(O)O`, for which the selectivity ratio in [1] and in [4] was 1 each time. Moreover, the CC50 at 96 h turned out to be 1000 nM in [2] and 22 µM in [13]. The EC50 with Camelpox virus [3] turned out to be 10.9 µM; in the series with Camelpox virus [7] it was 24600 nM; with Camelpox virus [9], 29400 nM; with Camelpox virus [11], 8.5 µM. Also, the “Ratio CC50/IC50” value in series [8] and in series [10] was 0.1 each time.
With `C[C@@H](O)[C@H](Nc1nc(N)nc2c1ncn2CCOCP(=O)(O)O)C(=O)O`, the selectivity ratio in [1] and in [4] was 0.3 each time. Further, the CC50 at 96 h in series [2] was 19000 nM; in series [13], 39 µM. In addition, the EC50 in the series on Camelpox virus [3] was greater than 128 µM; in the series with Camelpox virus [7], 112000 nM; in the series with Camelpox virus [9], 112000 nM; in the series on Camelpox virus [11], greater than 128 µM. For the same compound, the “Ratio CC50/IC50” value in series [8] and in series [10] was less than 0.2 throughout.
For `CC(O)C(Nc1nc(N)nc2c1ncn2CCOCP(=O)(O)O)C(=O)O` (racemic), the selectivity ratio in series [1] turned out to be 0.3; in series [4], 0.2. The half-maximal cytotoxic concentration (CC50) at 96 h stood at 2000 nM in series [2] and 9 µM in series [13]. Also, the EC50 was 71.5 µM in the series with Camelpox virus [3], 29000 nM in the series with Camelpox virus [7], 44100 nM in the series on Camelpox virus [9] and 47.7 µM in the series on Camelpox virus [11]. Also, the “Ratio CC50/IC50” value in series [8] came out at 0.03; in series [10], 0.04.
